According to ChEMBL document CHEMBL4368903, “Identification of GSK3186899/DDD853651 as a Preclinical Development Candidate for the Treatment of Visceral Leishmaniasis” (J Med Chem, 2019):
In brackets after ≈: the same amount, converted by molar mass. One block for each molecule: values may come before it. Activity calls are given as the source filed them. No cut-off for these calls is given here.

Columns and labels:
[1] = Intrinsic clearance in human liver microsomes at 0.5 uM after 3 to 30 mins in presence of NADPH by UPLC-MS/MS analysis; format: ADME, Microsome
Procedure, shortened: (§1)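 0.5 μM compound with female CD1 mouse or human liver microsomes, started with excess NADPH in 50 mM potassium phosphate pH 7.4. Aliquots at 0, 3, 6, 9, 15 and 30 min quenched in acetonitrile with internal standard. UPLC-MS/MS; rate constant from exponential decay of compound/IS ratio. Verapamil as positive control.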

[2] = Cmax in BALB/c mouse at 10 mg/kg, po measured up to 24 hrs by UPLC-MS/MS analysis; format: ADME, organism-based; set-up: dose 10 mg/kg, route oral; details: in vivo
Procedure, shortened: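 Single oral dose to female Balb/c mice (n=3) in 10% DMSO/60% PEG400/30% water. Blood sampled at 0.08–24 h and mixed with two volumes of water. Compound quantified by UPLC-MS/MS. Parameters taken from the mean blood concentration–time curve.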

[3] = Kinetic aqueous solubility of the compound in phosphate buffer at pH 7.4 by CLND assay; format: physicochemical; details: phosphate buffer, read-out: Kinetic_solubility
Procedure, shortened: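 From 10 mM DMSO stock diluted 1:20 into pH 7.4 PBS, equilibrated 1 h at RT, filtered. Filtrate quantified by calibrated flow-injection CLND. Dynamic range 1–500 μM.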

[4] = Fraction unbound in CD1 mouse plasma at 10 ug/ml after 15 mins by UPLC-MS/MS analysis; format: ADME, cell-free
[5] = tested on: THP-1; assay: Cytotoxicity against human THP1 cells; format: cell-based
[6] = Dissociation constant, pKa of the compound by UV-spectroscopy; format: physicochemical
Procedure, shortened: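 Sirius T3 acid–base titration with UV read-out: 5 μL of 10 mM sample, absorbance over 54 pH values in about 5 min. Methanol cosolvent with Yasuda–Shedlovsky extrapolation used when precipitation occurred.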

[7] = Oral bioavailability in BALB/c mouse at 10 mg/kg measured up to 24 hrs by UPLC-MS/MS analysis; format: ADME, organism-based; details: in vivo
[8] = Fraction unbound in human plasma at 10 ug/ml after 15 mins by UPLC-MS/MS analysis; format: ADME, cell-free
[9] = Permeability of the compound by artificial membrane permeability assay; format: ADME; details: PAMPA; read-out: permeability
[10] = AUClast in BALB/c mouse at 10 mg/kg, po measured up to 24 hrs by UPLC-MS/MS analysis; format: ADME, organism-based; set-up: time < 24 hr, dose 10 mg/kg, route oral; details: in vivo
Procedure, shortened: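 Female Balb/c mice (n=3) dosed orally in 10% (v/v) DMSO, 60% PEG 400, 30% deionized water. AUC0–last (to last measurement) derived from the mean blood concentration–time curve.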

[11] = Intrinsic clearance in CD1 mouse liver microsomes at 0.5 uM after 3 to 30 mins in presence of NADPH by UPLC-MS/MS analysis; format: ADME, Microsome; procedure, shortened: as §1
[12] = tested on: HepG2; assay: Cytotoxicity against human HepG2 cells; format: cell-based
[13] = tested on: Leishmania donovani; assay: Antileishmanial activity against Leishmania donovani LV9 amastigotes infected in BALB/c mouse assessed as suppression of parasite load within liver at 50 mg/kg, po administered bid for 5 days relative to control; format: functional
Procedure, shortened: (§2)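 Female BALB/c mice, 5 per group, infected i.v. with about 2×10^7 L. donovani LV9 amastigotes harvested from infected hamster spleen. Oral dosing starts day 7 post-infection, in 0.5% HPMC/0.4% Tween 80/0.5% benzyl alcohol, or 10% DMSO/60% PEG400/30% water for the 5-day 50 mg/kg regimen. Dosing solutions made fresh daily. Killed day 14 (5-day) or 19 (10-day). Liver smears give LDU (amastigotes/500 nucleated cells × organ weight). Mean LDU compared with vehicle control gives % suppression.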

[14] = Volume of distribution at steady state in BALB/c mouse at 10 mg/kg, po measured up to 24 hrs by UPLC-MS/MS analysis; format: ADME, organism-based; details: in vivo
Procedure, shortened: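 Female Balb/c mice (n = 3) were dosed in 10% (v/v) DMSO, 60% PEG 400 and 30% deionized water. Compound in blood was quantified by UPLC-MS/MS, and parameters were derived from the mean blood concentration–time curve.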

[15] = tested on: Leishmania donovani; assay: Antileishmanial activity against Leishmania donovani […] in human THP1 cells by intramacrophage assay; format: functional, organism-based; details: Leishmania donovani, THP-1
[16] = Solubility of compound in fasted simulated intestinal fluid at 1 mg after 4 hrs by HPLC-UV analysis; format: physicochemical; details: fasted simulated intestinal fluid
Procedure, shortened: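 1 mg solid shaken in 1 mL FaSSIF (3 mM sodium taurocholate, 0.75 mM lecithin, phosphate buffer pH 6.5) at 900 rpm for 4 h at room temperature, then filtered. Supernatant quantified by HPLC-UV against single-point DMSO calibration. Range 1–1000 μg/mL.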

[17] = Blood clearance in BALB/c mouse at 10 mg/kg, […] measured up to 24 hrs by UPLC-MS/MS analysis; format: ADME, organism-based; details: whole blood
[18] = Toxicity in Crl:WI(Han) rat assessed as increase in ALP at 1000 mg/kg/day, po via gavage for 7 days; format: organism-based; details: in vivo, 168 h
Procedure, shortened: (§3)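 Male Crl:WI(Han) rats given oral gavage daily for 7 days at 100, 300 and 1000 mg/kg/day. Clinical signs, macroscopic findings, clinical pathology versus controls, and a liver gene expression panel for hepatic toxicity mechanisms.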

[19] = tested on: Lymphoma cell line; assay: Clastogenicity in mouse Lymphoma cells at 120 ug/ml; format: toxicity, cell-based
[20] = Toxicity in Crl:WI(Han) rat assessed as decrease in calcium levels at 1000 mg/kg/day, po via gavage for 7 days; format: organism-based; details: in vivo, 168 h
[21] = Toxicity in Crl:WI(Han) rat assessed as decrease in HCT levels at 300 to 1000 mg/kg/day, po via gavage for 7 days; format: organism-based; details: in vivo, 168 h
[22] = tested on: Leishmania donovani; assay: Antileishmanial activity against Leishmania donovani LV9 amastigotes infected in BALB/c mouse assessed as suppression of parasite load within liver at 25 mg/kg, po administered bid for 10 days relative to control; format: functional; procedure, shortened: as §2
[23] = Mutagenicity in Salmonella typhimurium at 1500 ug/plate by Ames test; format: toxicity; details: salmonella enterica subsp. enterica serovar typhimurium
[24] = molecular target: Voltage-gated inwardly rectifying potassium channel KCNH2 (Homo sapiens, UniProt Q12809); assay: Inhibition of human ERG by patch clamp assay
Voltage-gated inwardly rectifying potassium channel KCNH2, sequence (Q12809 whole entry): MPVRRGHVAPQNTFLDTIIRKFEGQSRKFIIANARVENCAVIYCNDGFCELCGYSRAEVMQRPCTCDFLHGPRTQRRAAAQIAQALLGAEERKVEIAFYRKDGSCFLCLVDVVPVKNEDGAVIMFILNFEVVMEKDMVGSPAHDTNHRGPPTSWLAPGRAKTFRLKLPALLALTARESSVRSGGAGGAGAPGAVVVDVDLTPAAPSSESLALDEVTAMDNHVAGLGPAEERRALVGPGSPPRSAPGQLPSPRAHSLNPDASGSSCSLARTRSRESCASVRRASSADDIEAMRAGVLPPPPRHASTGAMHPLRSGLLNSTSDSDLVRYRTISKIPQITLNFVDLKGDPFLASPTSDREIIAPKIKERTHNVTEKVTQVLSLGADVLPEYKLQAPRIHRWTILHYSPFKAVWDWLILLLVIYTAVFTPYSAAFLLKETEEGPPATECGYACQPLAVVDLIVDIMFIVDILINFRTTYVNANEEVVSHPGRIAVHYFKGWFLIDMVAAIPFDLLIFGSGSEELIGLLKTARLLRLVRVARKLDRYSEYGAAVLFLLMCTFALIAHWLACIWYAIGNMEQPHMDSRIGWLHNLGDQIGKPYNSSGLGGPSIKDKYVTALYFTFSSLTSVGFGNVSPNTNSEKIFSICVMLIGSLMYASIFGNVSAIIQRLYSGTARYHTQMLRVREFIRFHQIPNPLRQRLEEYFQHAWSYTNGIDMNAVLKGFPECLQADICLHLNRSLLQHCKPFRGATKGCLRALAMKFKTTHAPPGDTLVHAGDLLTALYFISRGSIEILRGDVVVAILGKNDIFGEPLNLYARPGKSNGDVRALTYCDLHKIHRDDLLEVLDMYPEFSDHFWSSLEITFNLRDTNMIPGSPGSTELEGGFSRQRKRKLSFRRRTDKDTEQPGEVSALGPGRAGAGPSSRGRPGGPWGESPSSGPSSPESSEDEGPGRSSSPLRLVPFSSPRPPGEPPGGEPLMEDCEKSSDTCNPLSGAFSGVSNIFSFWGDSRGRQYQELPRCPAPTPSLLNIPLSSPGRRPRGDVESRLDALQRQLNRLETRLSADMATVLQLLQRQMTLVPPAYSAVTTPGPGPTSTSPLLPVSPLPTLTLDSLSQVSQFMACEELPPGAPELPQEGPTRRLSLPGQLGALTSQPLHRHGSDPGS

[25] = Toxicity in Crl:WI(Han) rat assessed as decrease in RBC levels at 300 to 1000 mg/kg/day, po via gavage for 7 days; format: organism-based; details: in vivo, 168 h
[26] = Toxicity in Crl:WI(Han) rat assessed as effect on liver gene expression in liver at 100 to 1000 mg/kg/day, po via gavage for 7 days; format: organism-based; details: in vivo, 168 h; procedure, shortened: as §3
[27] = molecular target: Cyclin-dependent kinase 2 (Homo sapiens) (UniProt P24941); assay: Inhibition of human CDK2 by kinobeads-based assay
[28] = Toxicity in Crl:WI(Han) rat assessed as increase in CYP1A1 gene expression in liver at 100 to 1000 mg/kg/day, po via gavage for 7 days; format: organism-based; details: in vivo, 168 h; procedure, shortened: as §3
[29] = Toxicity in Crl:WI(Han) rat assessed as effect on macro observations parameters at 100 to 1000 mg/kg/day, po via gavage for 7 days; format: organism-based; details: in vivo, 168 h; procedure, shortened: as §3
[30] = Toxicity in Crl:WI(Han) rat assessed as decrease in hemoglobin levels at 300 to 1000 mg/kg/day, po via gavage for 7 days; format: organism-based; details: in vivo, 168 h
[31] = Toxicity in Crl:WI(Han) rat assessed as decrease in albumin levels at 300 mg/kg/day, po via gavage for 7 days; format: organism-based; details: in vivo, 168 h
[32] = Therapeutic index, ratio of fCmax in conscious unrestrained telemetered Crl:WI(Han) rat at 300 mg/kg/day, po via gavage for 7 days measured on day 1 to fCmax in Leishmania donovani LV9 amastigotes infected BALB/c mouse at 25 mg/kg, po administered bid for 10 days measured on day 1; format: organism-based; details: in vivo, read-out: TI
Procedure, shortened: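 Index = free Cmax on day 1 of the rat cardiovascular study / free Cmax on day 1 of the mouse efficacy model. Rat arm: conscious, unrestrained, telemetered male CRL:WI(Han) rats given a single oral dose (up to 1000 mg/kg). Mouse arm: female BALB/c infected i.v. with L. donovani LV9 amastigotes, dosed orally twice daily from day 7 post-infection in 0.5% HPMC, 0.4% Tween 80, 0.5% benzyl alcohol.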

[33] = Toxicity in Crl:WI(Han) rat assessed as increase in triglycerides levels at 300 mg/kg/day, po via gavage for 7 days; format: organism-based; details: in vivo, 168 h; procedure, shortened: as §3
[34] = Toxicity in Crl:WI(Han) rat assessed as increase in plasma glucose levels at 1000 mg/kg/day, po via gavage for 7 days; format: organism-based; details: in vivo, 168 h; procedure, shortened: as §3
[35] = Cardiotoxicity in Crl:WI(Han) rat up to 1000 mg/kg, po via gavage; format: toxicity, organism-based; details: in vivo
Procedure, shortened: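 Conscious unrestrained telemetered male CRL:WI(Han) rats given a single oral dose of vehicle or test article up to 1000 mg/kg. Cardiovascular and electrocardiographic parameters monitored.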

[36] = Toxicity in Crl:WI(Han) rat assessed as decrease in total protein levels at 300 mg/kg/day, po via gavage for 7 days; format: organism-based; details: in vivo, 168 h
[37] = Toxicity in Crl:WI(Han) rat assessed as effect on life and clinical signs at 100 to 1000 mg/kg/day, po via gavage for 7 days; format: organism-based; details: in vivo, 168 h; procedure, shortened: as §3
[38] = Toxicity in rabbit cardiac ventricular wedge assessed as QT shortening at 30 uM relative to control; format: tissue-based, Oryctolagus cuniculus, Cardiac ventricle
[39] = Toxicity in Crl:WI(Han) rat assessed as drug tolerability dose at 100 to 1000 mg/kg/day, po via gavage for 7 days; format: organism-based; details: in vivo, read-out: Activity
Procedure, shortened: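 Male Crl:WI(Han) rats dosed by oral gavage once daily in a 7-day repeat-dose study at 100, 300 and 1000 mg/kg/day. Tolerated doses judged from in-life and clinical signs, macroscopic observations, histopathology, clinical pathology and liver gene expression profiling versus controls.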

[40] = molecular target: Cytochrome P450 3A4 (Homo sapiens, UniProt P08684); assay: Inhibition of CYP3A4 in human liver microsomes using midazolam as substrate preincubated for 20 mins followed by substrate addition and measured after 5 mins by LC-MS/MS analysis; format: ADME
Cytochrome P450 3A4, sequence (P08684 whole entry): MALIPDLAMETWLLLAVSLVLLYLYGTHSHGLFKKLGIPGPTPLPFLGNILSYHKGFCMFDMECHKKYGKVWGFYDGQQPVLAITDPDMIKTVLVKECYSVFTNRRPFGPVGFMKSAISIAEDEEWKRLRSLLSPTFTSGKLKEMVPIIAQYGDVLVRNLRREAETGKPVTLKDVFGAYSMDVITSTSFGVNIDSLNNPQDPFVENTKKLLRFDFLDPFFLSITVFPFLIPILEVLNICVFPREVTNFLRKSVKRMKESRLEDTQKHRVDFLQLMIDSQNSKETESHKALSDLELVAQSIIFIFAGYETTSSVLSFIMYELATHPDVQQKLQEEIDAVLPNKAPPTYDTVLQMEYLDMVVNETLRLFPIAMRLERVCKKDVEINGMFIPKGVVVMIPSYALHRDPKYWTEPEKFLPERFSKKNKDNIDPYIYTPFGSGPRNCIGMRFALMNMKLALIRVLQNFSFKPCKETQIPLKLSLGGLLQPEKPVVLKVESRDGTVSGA
Procedure, shortened: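 Pooled human liver microsomes (final 0.1 mg/mL) with midazolam marker substrate, monitoring CYP3A4-specific metabolite. Test compound at eight concentrations, 0.1–100 μM, final organic ≤0.5%. Preincubated at 37 °C for 20 min, then substrate or cofactor added and incubated 5 min at 37 °C. Stopped with ice-cold acetonitrile; LC-MS/MS read-out gives pIC50.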

[41] = Ratio of AUC (0 to 24 hrs) in conscious unrestrained telemetered Crl:WI(Han) rat at 300 mg/kg/day, po via gavage for 7 days measured on day 7 to AUC (0 to 24 hrs) in Leishmania donovani LV9 amastigotes infected BALB/c mouse at 25 mg/kg, po administered bid for 10 days measured on day 10; format: ADME, organism-based; details: in vivo, read-out: TI
Procedure, shortened: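 Index = AUC0–24 on day 7 of the rat study / AUC0–24 on day 10 of the mouse efficacy model. Rat arm: male Crl:WI(Han) rats, oral gavage once daily for 7 days at 100, 300 or 1000 mg/kg/day. Mouse arm: female BALB/c infected i.v. with ~2×10^7 L. donovani LV9 amastigotes, dosed orally twice daily for 10 days from day 7 post-infection in 0.5% HPMC, 0.4% Tween 80, 0.5% benzyl alcohol.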

CLH [1]: < 0.5 mL/min/g
Cmax [2]: 1910 ng/mL
solubility kinetic [3]: 8 µM (≈ 3.76 µg/mL)
fraction unbound at 0.25 h, 10 ug/ml [4]: 0.13
pKa [6]: 3.2
bioavailability [7]: 44%
fraction unbound at 0.25 h, 10 ug/ml [8]: 0.08
Papp [9]: 44 ×10⁻⁶ cm/s
AUC(0-t) at 24 h [10]: 17400 ng·h/mL
CLH [11]: 0.6 mL/min/g
Vdss [14]: 0.9 L/kg
EC50 [15]: 0.501 µM
solubility at 4 h [16]: < 1 µg/mL
CL/F [17]: 4 mL/min/kg
SMILES: O=S(=O)(CCC(F)(F)F)N[C@H]1CC[C@H](Nc2ncc3c(-c4ccccn4)n[nH]c3n2)CC1
EC50 [5]: 50.1 µM
EC50 [12]: > 100 µM
Activity [13]: 85%

SMILES: C[C@H]1CN(c2n[nH]c3nc(N[C@H]4CC[C@H](NS(=O)(=O)CCC(F)(F)F)CC4)ncc23)CCO1 [GSK-3186899]
Activity [18]: Toxic
Activity [19]: Non-Toxic
Activity [20]: Toxic
Activity [21]: Toxic
CLH [1]: 0.7 mL/min/g
Activity [22]: >95%
Activity [23]: Non-Toxic
IC50 [24]: > 30 µM
Activity [25]: Toxic
Activity [26]: Non-Toxic
inhibition [27]: inactive
Activity [28]: Non-Toxic
solubility kinetic [3]: 99 µM (≈ 48.7 µg/mL)
Activity [29]: Non-Toxic
Activity [30]: Toxic
Activity [31]: Toxic
selectivity ratio [32]: 3
Activity [33]: Toxic
Activity [34]: Toxic
Activity [35]: Non-Toxic
Activity [36]: Toxic
Activity [37]: Non-Toxic
Activity [38]: 8.9%
CLH [11]: < 0.5 mL/min/g
EC50 [15]: 1.26 µM
MTD at 168 h [39]: 100 to 1000 mg/kg
IC50 [40]: > 39.8 µM
solubility at 4 h [16]: 17 to 64 µg/mL (≈ 34.6 to 130 µM)
selectivity ratio [41]: 13
